Results of several laboratories.
In brackets after ≈: the same amount, converted by molar mass.

For `O=C(Nc1cc(F)c(F)c(F)c1)c1ccc(F)c(S(=O)(=O)NCc2ccc(B(O)O)cc2)c1`, the EC50 was 380 nM (Hepatitis B virus; viral replication, inhibitor, qPCR; HePAD38; 6 days).
`Cl.NCCc1ccccc1Oc1ccc(-c2noc(-c3ccc(O)cc3)n2)cc1` gave an MIC of 8 µg/mL (Clostridioides difficile; microbial growth, broth dilution; 48 h).
The EC50 of `CC1(C)OB(c2ccc(CNS(=O)(=O)c3cc(C(=O)Nc4cc(F)c(F)c(F)c4)ccc3F)cc2)OC1(C)C` is reported as 490 nM (Hepatitis B virus; viral replication, inhibitor, qPCR; HePAD38; 6 days).
With `Nc1ccn([C@@H]2CS[C@H](CO)O2)c(=O)n1` the IC50 was 7.37 µM (Hepatitis B virus; viral replication, qPCR; HepG2.2.15; 6 days).
`O=C(O)CNc1ccc(-c2nc(-c3ccc(Oc4ccccc4)cc3)no2)cc1` gave an MIC of 13 µg/mL (≈ 33.6 µM) (Clostridioides difficile; microbial growth, broth dilution; 48 h).
The MIC of `Cc1ccc(C)n1-c1ccc(-c2nnc(-c3ccccc3[N+](=O)[O-])[nH]2)cc1` is reported as 31.2 µg/mL (≈ 87 µM) (Saccharomyces cerevisiae; microbial growth, broth dilution; ATCC9763).
`COc1c(N2C[C@@H]3CCCN[C@@H]3C2)c(F)cc2c(=O)c(C(=O)O)cn(C3CC3)c12` has an MIC90 of 0.06 µg/mL (≈ 0.149 µM) (Aliivibrio fischeri; microbial growth).
For `O=C(O)CCc1ccccc1Oc1ccc(-c2noc(-c3ccc(O)cc3)n2)cc1`, the MIC was 4 µg/mL (≈ 9.94 µM) (Clostridioides difficile; microbial growth, broth dilution; 48 h).
With `Cc1ccc(C)n1-c1ccc(-c2n[nH]c(=S)[nH]2)cc1` the MIC was over 500 µg/mL (Saccharomyces cerevisiae; microbial growth, broth dilution; ATCC9763).
The MIC90 of `O=C(N/N=C/c1ccc([N+](=O)[O-])o1)c1ccc(O)cc1` is reported as 7.8 µg/mL (≈ 28.3 µM) (Aliivibrio fischeri; microbial growth).
